Growth inhibition data for 40 molecules are collected here from PubChem BioAssay.

Active and inactive are the calls of the source.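 The calls were made as follows: active = growth inhibition above 25% in both replicates, a cutoff set 3 SD above the mean; inconclusive = above 25% in only one replicate; inactive = the rest.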

The nature of the assay: S. cerevisiae growth inhibition in permissive medium (OD615), pilot counter-assay for S. cerevisiae lifespan shortening project, permissive growth control (AID 705). The note with it: OD615, 24 h, at 10 µM, active compounds read high. An outline of the steps:
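assay system = Saccharomyces cerevisiae strain carrying genetically modified DeaD replicative-lifespan system | technique = absorbance (optical density) at 615 nm | buffer or medium = permissive raffinose/galactose medium | timing = cells pre-grown 4 h, then 24 h compound exposure, 30 °C humidified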
As to `COc1cc(NS(=O)(=O)c2ccc(NC(=O)COc3ccc(C)cc3)cc2)nc(OC)n1`, the growth inhibition was -14.3% (inactive).
The result for `CC(=O)c1ccc(N2CCN(C(=O)c3ccc(NC(=O)C4CCCO4)cc3)CC2)cc1` (stereo not given) reads -23.3% (inactive).
In the case of `CCN(CC)S(=O)(=O)c1ccc2oc(C(=O)NCC3COc4ccccc4O3)c(C)c2c1` (stereo not given) it was -4.71% (inactive).
Regarding `C(=N\c1nccs1)/c1c[nH]c2ccccc12`, the growth inhibition is -17.6% (inactive).
In the case of `COc1cc(C)c(C(C)C)cc1S(=O)(=O)n1cnc(C)c1` it was 0.115% (inactive).
On to `CNC(=O)C1C2C=CC3(O2)C1C(=O)N(CCOC)C3C(=O)NCc1ccc(OC)cc1` (stereo not given), for which the growth inhibition was -11% (inactive).
As to `CC1CCc2sc3nc(N4CCN(CCO)CC4)n4ncnc4c3c2C1` (stereo not given), the growth inhibition is -9.92% (inactive).
Turning to `CCOC(=O)c1cc(NC(=O)OC)c(C)nc1C`, the growth inhibition was -4.66% (inactive).
In the case of `NC(=O)CCn1nc(-c2ccccc2)c2ccccc2c1=O` it was 6.63% (inactive).
For the molecule `CCC1(C)Cc2c(sc3c2c2ncnn2c2nnc(SCC(=O)NCc4ccco4)n32)CO1` (stereo not given), the growth inhibition was -19.2% (inactive).
The result for `Cc1cc(NS(=O)(=O)c2ccccc2)cc(Cl)c1O` reads -22.9% (inactive).
In the case of `COc1ccc(CC(=O)Nc2cc(C)c3c(=O)oc4ccccc4c3n2)cc1` it was -2.25% (inactive); in that of `COCCNC(=O)c1ccc2c(=O)n(CCOC)c(=O)[nH]c2c1`, -8.7% (inactive); in that of `CCOc1ccc(-n2c(SCC(N)=O)nc3c(c2=O)SCC3)cc1`, -1.29% (inactive).
In the case of `CCn1cc(C(=O)NCCCN2CC(C)CC(C)C2)c2cc(OC)c(OC)cc2c1=O` (stereo not given), the growth inhibition is -15.8% (inactive).
For the molecule `CCOC(=O)N1CCN(C(=O)c2oc3ccc(S(=O)(=O)N4CC(C)CC(C)C4)cc3c2C)CC1` (stereo not given), the growth inhibition is -2.93% (inactive).
In the case of `Cc1ccc(S(=O)(=O)N2CCC(C(=O)N[C@@H](C)C(=O)NCC3CCCO3)CC2)cc1` (stereo not given in full) it was -19.6% (inactive).
In the case of `Cc1cc(S(=O)(=O)N2CCN(Cc3ccc4c(c3)OCO4)CC2)cc(C)c1N1CCCC1=O` it was -10.6% (inactive).
The result for `CCCn1c(CN2CCN(c3cccc(Cl)c3)CC2)nc2c1c(=O)n(C)c(=O)n2C` reads -4.45% (inactive); that for `CC(C)CC(NC(=O)C1CCC(C)CC1)C(=O)Nc1ccccn1` (stereo not given), -11.7% (inactive); that for `NC(=O)C1CCN(c2nc(C3CC3)nc3c2nnn3Cc2ccccc2Cl)CC1`, -11.9% (inactive).
Take `CCOC(=O)COc1cccc2c(=O)n(CC(=O)NCc3ccc4c(c3)OCO4)ccc12`: the growth inhibition is -18.3% (inactive).
For the molecule `CSC(=NCCCN1CCOCC1)NS(=O)(=O)c1cccs1`, the growth inhibition is -13.8% (inactive).
In the case of `COC(=O)CNC(=O)Cn1cnc2sc(C)c(S(=O)(=O)N3CCC(C)CC3)c2c1=O` it was -2.79% (inactive).
The result for `Cc1cc(C)c(C)c(S(=O)(=O)Nc2ccccc2C(=O)NCCCn2ccnc2)c1C` reads -28% (inactive); that for `Cc1ccc(N(CC(=O)Nc2ccc(S(=O)(=O)N3CCOCC3)cc2)S(C)(=O)=O)cc1C`, -6.29% (inactive); that for `CC1CN(C(=O)c2ccccc2C(=O)c2ncc[nH]2)CC(C)O1` (stereo not given), -19.6% (inactive).
`CC(=O)c1ccc(C(=O)Nc2nnc(-c3ccc(Cl)cc3)o2)cc1`: the growth inhibition is -1.45% (inactive).
Turning to `Cc1cc(C)nc(NS(=O)(=O)c2ccc(NC(=O)c3cccs3)cc2)n1`, the growth inhibition was -11.4% (inactive).
In the case of `Cn1nnc2c(NCc3ccco3)nccc21` it was -26% (inactive); in that of `Cc1cc(NC(=O)c2ccc3c(c2)C(=O)N(C2CCCCC2)C3=O)no1`, -4.59% (inactive).
In the case of `CCOC(=O)C1CCN(C(=O)Cc2c(C(=O)O)[nH]c3ccccc23)CC1` it was -13.4% (inactive).
In the case of `CCOC(=O)N1CCN(C(=O)CN(c2cccc(C)c2)S(=O)(=O)c2ccccc2)CC1` it was -9.07% (inactive).
Regarding `CC(=O)Nc1c(C(=O)c2ccc(F)cc2)oc2ccccc12`, the growth inhibition is -23.1% (inactive).
The result for `CCc1ccc(-c2nc(CSCC(=O)N3CCN(c4ncccn4)CC3)c(C)o2)cc1` reads -2.9% (inactive); that for `COc1cc(NC(=O)COc2ccc(-n3cnnn3)cc2)c(OC)cc1Cl`, -3.27% (inactive).
The result for `COc1ccccc1CC(=O)Nc1ccc(-c2nnc(-c3ccco3)o2)cc1` reads -3.64% (inactive).
Regarding `CC(=O)c1c(C(C)=O)c(C)n(-c2nc(-c3ccccc3)c(C)s2)c1C`, the growth inhibition is 0.235% (inactive).
With `CCOC(=O)C1(c2csc(N)n2)COC(=O)C1` (stereo not given), the growth inhibition was -11.9% (inactive).
`COc1ccc(-c2nc(SC)n(C)c(=O)c2C#N)cc1OC`: the growth inhibition was -6.31% (inactive).
